Assay results pooled from the literature.
Target: Death-associated protein kinase 2 (DAPK2, Homo sapiens, UniProt Q9UIK4)

Structure (SMILES)	test	setting	endpoint	result
Cc1ccc(Nc2nccc(N(C)c3ccc4c(C)n(C)nc4c3)n2)cc1S(N)(=O)=O	enzyme activity, inhibitor	10 µM	inhibition	-4%
N[C@H]1CCN(c2nccc(-c3cnn4ncccc34)n2)C1	binding	1 µM	remaining binding	98%
CNC(=O)c1cc(Oc2ccc(NC(=O)Nc3ccc(Cl)c(C(F)(F)F)c3)cc2)ccn1	enzyme activity, inhibitor	10 µM	inhibition	6%
Cc1cc(NC(=O)c2cccc3cc(-c4cccc5[nH]nc(N)c45)ccc23)ccc1F	enzyme activity, inhibitor	0.1 µM	activity vs control	96%
Cc1ccc(C(=O)Nc2ccc(CN3CCN(C)CC3)c(C(F)(F)F)c2)cc1C#Cc1cnc2cccnn12	enzyme activity, inhibitor	23.5 nM	remaining activity	100%
N#CCCc1ccc2c(c1)-c1[nH]c3ccc([N+](=O)[O-])cc3c1CC(=O)N2	cell-free assay	0.5 µM	remaining signal	96.5%
CCN(CC)CCNC(=O)c1c(C)[nH]c(/C=C2\C(=O)Nc3ccc(F)cc32)c1C	enzyme activity, inhibitor	0.3 µM	inhibition	30%
CN(C)C(=O)Cn1cc(-c2nc([C@@](C)(c3ccc(-c4cnc(N)nc4)cc3)C3CC3)no2)cn1	cell-free assay, competition with immobilised ligand	1 µM	remaining binding	100%
Cc1ccc(NC(=O)c2ccc(C)c(C(F)(F)F)c2)cc1C#Cc1nn(C2CCC(O)CC2)c2ncnc(N)c12 (stereo not shown)	cell-free assay	10 µM	remaining signal	95%
CO[C@@H](C)c1c(Nc2ccc([C@@H](N(C)C(=O)C3CCS(=O)(=O)CC3)C(F)(F)F)cc2)cnc2cc(Cl)nn12	binding, competition with immobilised ligand	1 µM	remaining binding	41%
CC(C)(C)c1nc2c(s1)c1nc(N)ncc1c1ccc(NS(=O)(=O)c3c(F)cccc3F)c(F)c12	enzyme activity, inhibitor, radiometric	1 µM	remaining activity	81%
CC(C)(O)[C@H]1CC[C@H](Nc2ccc3ncc(-c4cccc(C(F)(F)F)c4)n3n2)CC1	enzyme activity, inhibitor	1 µM	remaining activity	107%
CC(C)(O)c1cncc(-c2nc3ccc(F)cc3n2C2CC2)c1	cell-free assay, competition with immobilised ligand	1 µM	remaining binding	100%
O=C1Nc2ccc(Cl)cc2C1=Cc1cc(Cl)c(O)c(Cl)c1	cell-free assay	0.5 µM	remaining signal	135%
Nc1ncnc2occ(-c3ccc(NC(=O)Nc4cc(C(F)(F)F)ccc4F)cc3)c12	cell-free assay, inhibitor	20 µM	remaining signal	25%
O=C(Nc1ccc(Oc2ccc(F)cc2)cc1)N1CCc2ncccc2[C@H]1c1ccc(F)cc1	cell-free assay, competition with immobilised ligand	1 µM	remaining binding	100%
